Test results as given in the array DNA melting data of Ke et al. (doi:10.1101/2024.01.08.574731).

How the values were obtained:
[1] = melting temperature; fluorescence melt of hairpins on a sequencing array, two-state fit, raised by 9.35 °C to match UV melts; details: sodium 0.088 M
How it was run: (§1)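 On a sequenced MiSeq flow cell, library hairpins with annealed Cy3 and quencher oligos were imaged for Cy3 fluorescence in 2.5 °C steps up to 60 °C, in 50 mM Na-HEPES pH 8.0, 25 mM NaCl. Normalisation used pre-quench Cy3 and control constructs. Bootstrapped two-state fits gave melting temperature and folding enthalpy, combined by inverse variance across four replicates and with fitted temperatures raised by 9.35 °C to match UV melts.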

[2] = folding enthalpy; higher = less favourable; fluorescence melt of hairpins on a sequencing array, two-state fit; details: sodium 0.088 M
How it was run: as §1

Sequence	Tm [1] [°C]	folding enthalpy [2] [kcal/mol]
GCGAAACGAAAGTTGCGC (((.(((....))).)))	65.7	-35.8
GCGAAAGGAAACTCTCGC ((((.((....)).))))	38.3	-28.1
GCGAAAGGAAACTTTCAC (.(((((....))))).)	32.6	-19.1
GCGAAAGGAAACTTTCGC (((((((....)))))))	64.6	-44.2
GCGAAAGGAAACTTTTGC ((.((((....)))).))	45.9	-32.1
GCGAACAATCGC ((((....))))	39.9	-18.3
GCGAACAGTCGC ((((....))))	42.1	-16.4
GCGAACATCGC ((((...))))	45.6	-17.1
GCGAACATTCGC ((((....))))	48.2	-21.4
GCGAACCTTCGC ((((....))))	50.3	-24.2
GCGAACGAAAGTTAGCGC ((((((....)))..)))	55.8	-31
GCGAACGAAAGTTTCCGC ((((((....)))..)))	36.2	-21.1
GCGAACGGAAACATCCGC (((.(.(....).).)))	20.9	-7.45
GCGAACTTTCGC ((((....))))	51.1	-20
GCGAAGATTCGC ((((....))))	49	-21.8
GCGAAGCGAAAGCCTAGC ((.(.((....)).).))	40.2	-7.6
GCGAAGCGAAAGCCTTGC ((.(.((....)).).))	36.3	-7.85
GCGAAGCGAAAGCTGCGC (((.(((....))).)))	67.7	-23.6
GCGAAGCGAAAGCTTAGC ((.((((....)))).))	56	-16.1
GCGAAGGAAACTTCGC ((((((....))))))	63.7	-34.8
GCGAAGGGTCGC ((((....))))	48.2	-12.1
GCGAATATCGC ((((...))))	46.5	-16.6
GCGAATCATCGC ((((....))))	47.6	-23.6
GCGAATCGAAAGATCCGC (((.(((....))).)))	52.3	-47
GCGAATGAAAATTCGC ((((((....))))))	65	-36.3

Sequence	Tm [1] [°C]	folding enthalpy [2] [kcal/mol]
GCGAATGGAAACACTCGC ((((.((....)).))))	46.2	-35.2
GCGAATGGAAACGTTTGC ((.((.(....).)).))	36	-30.7
GCGAATTTTCGC ((((....))))	53.2	-29.5
GCGACAACTCGC ((((....))))	41.7	-21.2
GCGACACGAAAGTGCCGC (((.(((....))).)))	64.3	-38.8
GCGACACTTCGC ((((....))))	52.1	-26.7
GCGACAGGAAACTGTTGC ((.((((....)))).))	54.9	-34.4
GCGACAGGTCGC ((((....))))	56.2	-27.1
GCGACAGTCGC ((((...))))	46.7	-27.8
GCGACCACTCGC ((((....))))	47	-25.4
GCGACCGAAAGGTACCGC ((((((....)))..)))	47.2	-21.9
GCGACCGAAAGGTGACGC ((((((....)))..)))	52	-26.7
GCGACCGAAAGGTTCCGC ((((((....)))..)))	43.5	-18.8
GCGACCGAAAGGTTCGC ((((((....))).)))	65.6	-33
GCGACCGATCGC ((((....))))	45.6	-21.4
GCGACCGCGAAAGCGCGC (((..(((....))))))	56.1	-15.4
GCGACCGGAAACAGTCGC (((((.(....).)))))	55.1	-39.2
GCGACCGTTCGC ((((....))))	49.1	-22.8
GCGACCTCGAAAGAGCGC (((..(((....))))))	49.1	-31.1
GCGACCTTTCGC ((((....))))	47	-21.4
GCGACGACGAAAGTCCGC (((..(((....))))))	51.4	-24.7
GCGACGCATCGC ((((....))))	49.8	-16
GCGACGCGAAAGCAACGC (((..((....))..)))	54.2	-16.8
GCGACGCGAAAGCATCGC ((((.((....)).))))	66.9	-43.2
GCGACGCGAAAGCATTGC ((.(.((....)).).))	40.5	-19.2

Sequence	Tm [1] [°C]	folding enthalpy [2] [kcal/mol]
GCGACGCGAAAGCGAAGC ((..(((....)))..))	66.2	-36.5
GCGACGCGAAAGCGCGGC ((..(((....)))..))	55.7	-13.1
GCGACGCGAAAGCTTGGC ((.(.((....)).).))	37.2	-10.3
GCGACGGCTCGC ((((....))))	49.5	-13.3
GCGACGGGAAACCACCGC (((..((....))..)))	40.2	-25.4
GCGACGGGAAACTGTCGC (((((.(....).)))))	67.6	-35.9
GCGACGGTTCGC ((((....))))	49.1	-20.1
GCGACGTTCGC ((((...))))	48	-17.3
GCGACGTTTCGC ((((....))))	47.8	-17.9
GCGACTCCGAAAGGACGC (((..(((....))))))	46.7	-25.6
GCGACTCGAAAGAGACGC (((.(((....))).)))	62.3	-48.5
GCGACTGATCGC ((((....))))	46.8	-21.9
GCGACTGGAAACAATCGC ((((.((....)).))))	45.5	-40.4
GCGACTGGAAACAGTCAC (.(((((....))))).)	48.2	-14.4
GCGACTTCGAAAGAACGC (((..(((....))))))	36.7	-22.4
GCGAGAAATCGC ((((....))))	52.5	-21.5
GCGAGAGAAATCTCGC ((((((....))))))	66.8	-32.3
GCGAGAGGAAACCCTCGC (((((.(....).)))))	54.1	-27.8
GCGAGAGGAAACTCCCGC (((.(((....))).)))	48.5	-35.5
GCGAGAGGAAACTCTTGC ((.((((....)))).))	50	-37
GCGAGAGTTCGC ((((....))))	47.5	-16.3
GCGAGATATCGC ((((....))))	56.9	-24.3
GCGAGATCTCGC ((((....))))	54.1	-35.4
GCGAGATTCGC ((((...))))	47.7	-17.1
GCGAGCCGTCGC ((((....))))	52.7	-20

Sequence	Tm [1] [°C]	folding enthalpy [2] [kcal/mol]
GCGAGCGAAAGCTCACGC ((((((....)))..)))	60.8	-14.8
GCGAGCGAAAGCTCCCGC ((((((....)))..)))	42.4	-11.6
GCGAGCGAAAGCTCTCGC ((((((....)))..)))	52.3	-17.4
GCGAGCGAAAGCTTACGC ((((((....)))..)))	50.7	-20.6
GCGAGCGAAAGCTTTCGC ((((((....)))..)))	50.3	-13.2
GCGAGCGCGAAAGCGCGC (((..(((....))))))	59.9	-7.4
GCGAGCTGTCGC ((((....))))	48.8	-17.8
GCGAGCTTTCGC ((((....))))	50.5	-19.3
GCGAGGAAACTCGC (((((....)))))	66.4	-32.6
GCGAGGACGAAAGTCCGC (((..(((....))))))	56.2	-8.47
GCGAGGCCTCGC ((((....))))	62.8	-46
GCGAGGCGAAAGCATAGC ((.(.((....)).).))	55.6	-21.2
GCGAGGCGAAAGCCCAGC ((..(((....)))..))	63.4	-10.4
GCGAGGCGAAAGCCGGGC ((..(((....)))..))	65.7	-20.8
GCGAGGGGAAACCCTTGC ((.((((....)))).))	55.6	-35.8
GCGAGTATCGC ((((...))))	58.4	-18.7
GCGAGTATTCGC ((((....))))	57.2	-26.6
GCGAGTCTTCGC ((((....))))	57.2	-26.2
GCGAGTGCTCGC ((((....))))	52	-26.2
GCGAGTTTTCGC ((((....))))	53.3	-16.5
GCGATAAATCGC ((((....))))	49.8	-19.3
GCGATAACGAAAGTTCGC (((..(((....))))))	51.1	-28.2
